Assay results of several laboratories.
Lines come from different studies, so protocols differ. Values after ≈ are worked out from the molar mass of the structure shown.

SMILES | tested on | assay | conditions | endpoint | result
CC(=O)Nc1cccc(-n2c(=O)n(C3CC3)c(=O)c3c(Nc4ccc(I)cc4F)n(C)c(=O)c(C)c32)c1 | SW-620 | cell growth or viability, resazurin | 1.56 nM, 72 h | viability | 56.3%
O=C(O)c1ccc(CN2CCC(CN[C@@H]3C[C@H]3c3ccccc3)CC2)cc1 | TF-1a | cell growth or viability, resazurin | 96 h | EC50 | 76.4 nM
O=C1O[C@H]([C@@H](O)CO)C(O)=C1O |  | DPPH scavenging |  | IC50 | 3.6 µg/mL
O=C(Cc1c[nH]c2ccccc12)Nc1ccc(F)c(F)c1 |  | DPPH scavenging |  | IC50 | 1420 nM
O=C(O)c1cn(C2CC2)c2cc(N3CCNCC3)c(F)cc2c1=O | Haemophilus influenzae | microbial growth |  | MIC90 | 0.03 µg/mL (≈ 0.0905 µM)
C/C(=N\NC(=O)c1cccc(S(=O)(=O)N2CCN(C)CC2)c1)c1cc(Cl)ccc1O | TF-1a | cell growth or viability, resazurin | 96 h | EC50 | 1260 nM
CC1(C)S[C@@H]2[C@H](NC(=O)[C@H](N)c3ccccc3)C(=O)N2[C@H]1C(=O)O | Haemophilus influenzae | microbial growth |  | MIC90 | 128 µg/mL (≈ 366 µM)
CCc1ccc(NC(=O)Cc2c[nH]c3ccccc23)cc1 |  | DPPH scavenging |  | IC50 | 1920 nM
